Calls of active or inactive are those of the source. The rule behind the calls is not given here.
How the values were obtained:
[1] = biological target: T1, Bromodomain-containing protein 4 (Homo sapiens, UniProt O60885); assay: Inhibition of His/thioredoxin-tagged human recombinant BRD4 bromodomain-1 (43 to 166 residues) expressed in Escherichia coli BL21 Star (DE3) pre-incubated for 30 mins followed by biotinylated histone peptide H4 addition measured after 30 mins by AlphaScreen assay
[2] = biological target: T2, Serine/threonine-protein kinase ULK1 (Homo sapiens) (UniProt O75385); assay: Activation of recombinant human ULK1 (1 to 649 residues) expressed in baculovirus infected Sf9 cells at 1 to 10^6 nM using MBP as substrate after 60 mins in presence of ATP by […] assay
T2 sequence (whole entry): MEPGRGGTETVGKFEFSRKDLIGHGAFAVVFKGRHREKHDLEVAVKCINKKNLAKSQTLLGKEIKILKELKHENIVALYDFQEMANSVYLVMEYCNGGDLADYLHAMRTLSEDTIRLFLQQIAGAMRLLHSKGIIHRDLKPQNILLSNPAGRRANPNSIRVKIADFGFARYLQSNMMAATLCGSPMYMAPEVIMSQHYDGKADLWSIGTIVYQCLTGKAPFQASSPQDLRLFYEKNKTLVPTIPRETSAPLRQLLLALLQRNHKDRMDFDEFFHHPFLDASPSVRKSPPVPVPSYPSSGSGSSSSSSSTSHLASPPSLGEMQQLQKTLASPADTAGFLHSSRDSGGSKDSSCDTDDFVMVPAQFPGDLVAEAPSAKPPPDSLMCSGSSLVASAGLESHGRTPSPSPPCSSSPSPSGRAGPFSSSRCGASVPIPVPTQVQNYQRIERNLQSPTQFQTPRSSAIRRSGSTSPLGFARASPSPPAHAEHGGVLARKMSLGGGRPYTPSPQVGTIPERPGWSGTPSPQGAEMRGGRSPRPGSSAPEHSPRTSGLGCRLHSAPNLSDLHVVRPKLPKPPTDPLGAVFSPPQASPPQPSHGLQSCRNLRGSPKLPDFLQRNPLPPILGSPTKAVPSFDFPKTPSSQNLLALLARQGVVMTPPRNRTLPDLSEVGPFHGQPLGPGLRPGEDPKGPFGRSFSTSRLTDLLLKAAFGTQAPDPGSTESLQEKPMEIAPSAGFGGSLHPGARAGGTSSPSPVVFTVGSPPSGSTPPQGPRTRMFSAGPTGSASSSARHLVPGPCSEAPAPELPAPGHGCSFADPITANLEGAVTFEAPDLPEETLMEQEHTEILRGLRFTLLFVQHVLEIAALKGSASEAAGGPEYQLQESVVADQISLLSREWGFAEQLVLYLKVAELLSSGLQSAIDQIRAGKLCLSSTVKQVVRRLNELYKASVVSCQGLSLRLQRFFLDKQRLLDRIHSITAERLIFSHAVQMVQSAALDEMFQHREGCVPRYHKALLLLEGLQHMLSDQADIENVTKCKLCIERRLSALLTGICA
Procedure, shortened: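 ADP-Glo luminescent kinase assay; AMPK or ULK1 enzyme, substrate, ATP and compound diluted in 40 mM Tris pH 7.5, 20 mM MgCl2, 0.1 mg/ml BSA, 50 µM DTT. Enzyme (10 ng) mixed with MBP (0.1 µg/µl)/ATP (10 µM) and compound, 60 min at room temperature. ADP-Glo reagent 40 min, then detection reagent 30 min, luminescence read; signal rises with kinase activity.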

MCF7 [3] = assay: Inhibition of BRD4 protein expression in human MCF7 cells at 1.5 uM measured up to 36 hrs by Western blot analysis; type: functional, cell-based
Procedure, shortened: (§1)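 MCF-7 (1.5 μM) or MDA-MB-231 (3 μM) cells treated for indicated times. Adherent and floating cells lysed in RIPA with 1 mM PMSF. Equal protein run on 10-15% SDS-PAGE, blotted to PVDF, blocked in milk or BSA, HRP/ECL detection. β-actin loading control.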

MDA-MB-231 [4] = assay: Inhibition of BRD4 protein expression in human MDA-MB-231 cells at 3 uM measured up to 36 hrs by Western blot analysis; type: functional, cell-based; procedure, shortened: as §1
[5] = biological target: T1, Bromodomain-containing protein 4; assay: Inhibition of BRD4 in human MDA-MB-231 cells assessed as downregulation of AKT phosphorylation at ser473 at 3 uM measured up to 36 hrs by Western blot analysis; type: cell-based; procedure, shortened: as §1
MDA-MB-231 [6] = assay: Effect on mTOR expression in human MDA-MB-231 cells at 3 uM measured up to 36 hrs by Western blot analysis; type: ADME, cell-based; conditions: mda-mb-231, 36 h
Procedure, shortened: (§2)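 MCF-7 (1.5 µM) or MDA-MB-231 (3 µM) cells treated for indicated times. Adherent and floating cells lysed in RIPA with 1 mM PMSF, 4°C for 1 h. Equal protein run on 10-15% SDS-PAGE, transferred to PVDF, blocked with milk or BSA, probed with primary then HRP secondary antibodies, ECL detection; β-actin as loading control.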

[7] = biological target: Bromodomain-containing protein 3 (Homo sapiens, UniProt Q15059); assay: Inhibition of recombinant human N-terminal GST-tagged BRD3 bromodomain-1 (29 to 145 residues) expressed in Escherichia coli expression system after 120 mins by TR-FRET assay
Bromodomain-containing protein 3, sequence (Q15059 whole entry, the tested form may be a part): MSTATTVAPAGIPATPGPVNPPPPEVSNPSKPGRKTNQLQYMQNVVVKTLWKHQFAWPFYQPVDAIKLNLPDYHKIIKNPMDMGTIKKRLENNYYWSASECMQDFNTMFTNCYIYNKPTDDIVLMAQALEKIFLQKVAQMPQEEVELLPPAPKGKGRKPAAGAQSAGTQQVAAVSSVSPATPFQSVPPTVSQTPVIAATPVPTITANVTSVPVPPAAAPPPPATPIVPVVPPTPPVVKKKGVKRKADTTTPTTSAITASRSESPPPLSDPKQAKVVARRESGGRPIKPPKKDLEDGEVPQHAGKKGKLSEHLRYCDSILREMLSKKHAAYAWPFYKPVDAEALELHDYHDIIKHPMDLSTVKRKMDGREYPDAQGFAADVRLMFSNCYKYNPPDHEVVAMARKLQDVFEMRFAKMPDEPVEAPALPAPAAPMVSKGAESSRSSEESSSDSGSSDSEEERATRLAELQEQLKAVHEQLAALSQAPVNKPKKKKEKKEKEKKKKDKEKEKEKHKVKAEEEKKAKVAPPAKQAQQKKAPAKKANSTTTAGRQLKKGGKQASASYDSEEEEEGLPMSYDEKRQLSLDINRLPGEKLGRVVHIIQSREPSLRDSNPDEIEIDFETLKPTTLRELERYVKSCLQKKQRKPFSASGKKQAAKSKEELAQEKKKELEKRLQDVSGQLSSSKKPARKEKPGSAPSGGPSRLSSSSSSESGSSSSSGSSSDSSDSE
Procedure, shortened: (§3)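 TR-FRET bromodomain binding. Recombinant BRD domain, BET ligand and test agent in 20 μl assay buffer with 1% DMSO final. Incubated 120 min at room temperature. Blank lacks BET ligand.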

[8] = biological target: Bromodomain testis-specific protein (Homo sapiens, UniProt Q58F21); assay: Inhibition of recombinant human N-terminal GST-tagged BRDT bromodomain-1 (22 to 138 residues) expressed in Escherichia coli expression system after 120 mins by TR-FRET assay; procedure, shortened: as §3
MDA-MB-231 [9] = assay: Antitumor activity against human MDA-MB-231 cells xenografted in ig dosed nude BALB/c mouse assessed as tumor growth inhibition administered once a day for 27 days measured every 3 days relative to control; type: functional, organism-based
Procedure, shortened: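 Female BALB/c nude mice, 6-8 weeks, 20-22 g, injected subcutaneously with 5×10^6 MCF-7 or MDA-MB-231 cells. At 100 mm³ tumor volume (V = L×W²/2), split into four groups: 25, 50 or 100 mg/kg intragastric once daily for 24 or 27 days, or vehicle. Tumor volume and body weight measured every 3 days; tumors excised and weighed at end. MCF-7 n=7, MDA-MB-231 n=6 per group.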

[10] = biological target: T1, Bromodomain-containing protein 4; assay: Inhibition of BRD4 in human MCF7 cells assessed as reduction in ATG13 protein expression at 1.5 uM up to 36 hrs by Western blot analysis; type: cell-based; procedure, shortened: as §1
[11] = biological target: T1, Bromodomain-containing protein 4; assay: Inhibition of BRD4 in human MDA-MB-231 cells assessed as reduction in FIP200 protein expression at 3 uM up to 36 hrs by Western blot analysis; type: cell-based; procedure, shortened: as §1
MCF7 [12] = assay: Downregulation of HMGB1 expression in human MCF7 cells at 1.5 uM measured up to 24 hrs by Western blot analysis; type: functional, cell-based; procedure, shortened: as §2
Mus musculus = assay: Induction of LC3 accumulation in BALB/c mouse xenografted with human MDA-MB-231 cells at 100 mg/kg, ig administered once a day for 24 days by Western blot analysis; type: functional, organism-based
Procedure, shortened: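 Tumor tissues excised from MCF-7 or MDA-MB-231 xenograft mice were lysed and analysed by western blot for BRD4, c-Myc, LC3 and cleaved caspase-3.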

IC50 [1]: 430 nM
Activity [2]: inactive
inhibition [5]: Active
IC50 [7]: > 100 µM
IC50 [8]: > 100 µM
inhibition [10]: Active
inhibition [11]: Active
SMILES: Cc1cc(-c2nc3sc4c(c3c(=O)[nH]2)CCN(C)C4)cc(C)c1O
inhibition (MCF7 [3]): Active
inhibition (MDA-MB-231 [4]): Active
Activity (MDA-MB-231 [6]): Non-Toxic
TGI (MDA-MB-231 [9]): Dose-dependent effect
Activity (MCF7 [12]): Active
Activity (Mus musculus): Active

Source: ChEMBL document CHEMBL4028911, “Discovery of a Small-Molecule Bromodomain-Containing Protein 4 (BRD4) Inhibitor That Induces AMP-Activated Protein Kinase-Modulated Autophagy-Associated Cell Death in Breast Cancer” (J Med Chem, 2017)
